From ChEMBL document CHEMBL2046366, “Design, synthesis and biological evaluation of novel imidazopyridines as potential antidiabetic GSK3β inhibitors” (Bioorg Med Chem Lett, 2012)

Columns and labels:
[1] = Metabolic stability in mouse liver microsome after 45 mins by mass spectroscopy; type: ADME; conditions: liver microsomes, read-out: Stability
Procedure, shortened: (§1)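 Compound incubated with human or mouse liver microsomes at 37 °C for 45 min. Percent compound remaining was measured by mass spectrometry.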

[2] = Metabolic stability in human liver microsome after 45 mins by mass spectroscopy; type: ADME; conditions: liver microsomes, read-out: Stability; procedure, shortened: as §1
[3] = AUC in ICR mouse at 27.3 mg/kg, po; type: ADME, organism-based; parameters: dose 27.3 mg/kg, route oral; conditions: plasma
Procedure, shortened: (§2)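 Single oral dose of 27.3 mg kg^-1, given as HCl salt formulation, to male ICR mice (n = 2). AUC, Cmax and Tmax were derived from plasma concentration–time data.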

[4] = Cmax in ICR mouse at 27.3 mg/kg, po; type: ADME, organism-based; parameters: dose 27.3 mg/kg, route oral; conditions: in vivo; procedure, shortened: as §2
[5] = Tmax in ICR mouse at 27.3 mg/kg, po; type: ADME, organism-based; parameters: dose 27.3 mg/kg, route oral; conditions: in vivo; procedure, shortened: as §2

| Structure (SMILES) | remaining at 0.75 h [1] | remaining at 0.75 h [2] | AUC [3] | Cmax [4] | Tmax [5] |
| --- | --- | --- | --- | --- | --- |
| O=C(NCCCc1ccc(Cl)nc1)c1ccnc2[nH]c(-c3ccc(F)cc3)nc12 | 4.2% | 25.7% |  |  |  |
| COc1ccncc1NC(=O)c1ccnc2[nH]c(-c3cccc(Cl)c3)nc12.Cl |  |  | 27 ng·h/mL |  |  |
| O=C(NCCc1ccc(F)nc1)c1ccnc2nc(-c3ccc(F)cc3)[nH]c12 | 2.9% | 9.4% |  |  |  |
| O=C(Nc1cccnc1)c1ccnc2[nH]c(-c3ccc(F)cc3)nc12 | 70% |  |  |  |  |
| O=C(NCCc1cccc(O)c1)c1ccnc2[nH]c(-c3ccc(F)cc3)nc12 | 11.1% | 12.1% |  |  |  |
| CS(=O)(=O)Nc1ccc(CCNC(=O)c2ccnc3[nH]c(-c4ccc(F)cc4)nc23)cc1 | 0.8% | 13% |  |  |  |
| CN(C)S(=O)(=O)Nc1ccc(CCNC(=O)c2ccnc3[nH]c(-c4ccc(F)cc4)nc23)cc1 | 1% | 7.4% |  |  |  |
| CS(=O)(=O)Nc1ccc(CCNC(=O)c2ccnc3[nH]c(-c4ccc(Cl)cc4)nc23)cc1 | 70.2% | 86.6% |  |  |  |
| CS(=O)(=O)Nc1ccc(CCNC(=O)c2ccnc3[nH]c(-c4ccoc4)nc23)cc1 | 5.2% | 47% |  |  |  |
| CS(=O)(=O)Nc1ccc(CCNC(=O)c2ccnc3[nH]c(-c4cccs4)nc23)cc1 | 2.2% | 36.8% |  |  |  |
| CN(C)S(=O)(=O)Nc1ccc(CCNC(=O)c2ccnc3[nH]c(-c4ccsc4)nc23)cc1 | 1.6% | 13.3% |  |  |  |
| O=C(NCCc1cccnc1Cl)c1ccnc2[nH]c(-c3ccoc3)nc12 | 1.5% | 26.5% |  |  |  |
| Cc1ccncc1NC(=O)c1ccnc2[nH]c(N3CCC(c4ccccc4)C3)nc12 (centres undefined) | 28.9% | 36.5% |  |  |  |
| CCN(CC)c1ccc(-c2nc3c(C(=O)Nc4cnccc4C)ccnc3[nH]2)cc1 | 0% | 0% |  |  |  |
| COc1ccncc1NC(=O)c1ccnc2[nH]c(-c3ccc(F)cc3)nc12 | 87% | 71% |  |  |  |
| CCOc1ccncc1NC(=O)c1ccnc2[nH]c(-c3ccc(F)cc3)nc12 | 36% | 38% |  |  |  |
| Cc1ccc(NC(=O)c2ccnc3[nH]c(-c4ccc(F)cc4)nc23)cn1 | 47.4% | 33.3% |  |  |  |
| COc1ccc(-c2nc3c(C(=O)Nc4cnccc4C)ccnc3[nH]2)cc1 | 56.8% | 51.4% |  |  |  |
| COc1cccc(-c2nc3c(C(=O)Nc4cnccc4C)ccnc3[nH]2)c1 | 6.6% | 4% |  |  |  |
| CCOc1ccncc1NC(=O)c1ccnc2[nH]c(-c3cccnc3)nc12 | 6.3% | 6.5% |  |  |  |
| CCOc1ccncc1NC(=O)c1ccnc2[nH]c(-c3cccc(OC)c3)nc12 | 6.4% | 23.8% |  |  |  |
| COc1ccncc1NC(=O)c1ccnc2[nH]c(-c3cccc(Cl)c3)nc12 | 46.7% | 36.5% |  |  |  |
| COc1ccncc1NC(=O)c1ccnc2nc(-c3ccncc3)[nH]c12 | 27% | 96% |  |  |  |
| Cc1ccncc1NC(=O)c1ccnc2[nH]c(N3CCC(c4ccccc4)C3)nc12.Cl (centres undefined) |  |  | 39 ng·h/mL |  |  |
| COc1ccncc1NC(=O)c1ccnc2[nH]c(-c3ccc(F)cc3)nc12.Cl |  |  | 545 ng·h/mL | 228 ng/mL | 1 h |
| Cc1ccc(NC(=O)c2ccnc3[nH]c(-c4ccc(F)cc4)nc23)cn1.Cl |  |  | 2400 ng·h/mL | 843 ng/mL | 3 h |
| COc1ccc(-c2nc3c(C(=O)Nc4cnccc4C)ccnc3[nH]2)cc1.Cl |  |  | 645 ng·h/mL | 496 ng/mL | 0.5 h |
